Test [1] relates to Nucleic Acid. The test is described as follows: Binding affinity to ICB2 site of topoisomerase 2alpha cognate sequence ATCGAT at 2 uM after 30 mins by DNase I footprinting assay. In kind it is nucleic-acid assay. The method in brief: (§1)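 DNase I footprinting on a PCR-made radiolabeled 131-bp fragment. The fragment was incubated 30 min at room temperature with drug in TN buffer (10 mM Tris, 10 mM NaCl, pH 7). It was then cleaved 3 min with 0.02 U DNase I in buffer containing Mg2+/Mn2+ (pH 8.0) and stopped on dry ice. Products were resolved on a denaturing 10% polyacrylamide urea gel.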

The test system of test [2] is Nucleic Acid. The test is described as follows: Binding affinity to ICB2 site of topoisomerase 2alpha cognate sequence ATCGAT at 1 uM after 30 mins by DNase I footprinting assay. In kind it is nucleic-acid assay. The method in brief:
as §1

The test system of test [3] is Nucleic Acid. Put plainly: Binding affinity to ICB2 site of topoisomerase 2alpha non-cognate AAATTT by isothermal titration microcalorimetry. It counts as nucleic-acid assay. The method in brief:
(§2)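 ITC at 25 °C in PO45 buffer. Compound (100 µM) titrated into 2 µM DNA as 50 injections every 240 s after a 300 s delay. A linear fit was subtracted from the integrated heats to remove non-specific heat, giving ΔH.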
(ITC needs no label: the signal is the heat of the interaction.)

Test [4] has as its system Nucleic Acid. Put plainly: Binding affinity to ICB2 site of topoisomerase 2alpha cognate sequence TACGAT assessed as change in melting temperature at 3 uM by thermal denaturation. In kind it is nucleic-acid assay. The method in brief:
(§3)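 Thermal melting by UV spectrophotometry: DNA hairpin 1 µM with compound 3 µM in PO40 buffer (10 mM phosphate, 12.5 mM Na+, 1 mM EDTA, pH 6.2). ΔTm taken as the difference in Tm between ligand-bound and free DNA.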

Test [5] relates to Nucleic Acid. The test is described as follows: Inhibition of nuclear factor Y binding to ICB2 site of topoisomerase 2alpha cognate sequence TACGAT in mouse NIH/3T3 cells at > 3 uM preincubated for 1 hr by electrophoretic mobility shift assay. It counts as cell-based. The conditions noted are these: NIH3T3. Background: Mobility shift assays separate free from complexed probe on a gel.

Test [6] relates to Nucleic Acid. The test is described as follows: Binding affinity to ICB2 site of topoisomerase 2alpha non-cognate AAATTT assessed as change in melting temperature at 3 uM by thermal denaturation. In kind it is nucleic-acid assay. The method in brief:
as §3

Test [7] relates to Nucleic Acid. Put plainly: Inhibition of nuclear factor Y binding to ICB2 site of topoisomerase 2alpha cognate sequence TACGAT in mouse NIH/3T3 cells at > 3 uM treated after addition of probe by electrophoretic mobility shift assay. It counts as cell-based. The conditions noted are these: NIH3T3.
For test [8], the system named is Nucleic Acid. The test is described as follows: Binding affinity to ICB2 site of topoisomerase 2alpha cognate sequence ATCGAT by isothermal titration microcalorimetry. In kind it is nucleic-acid assay. The method in brief:
as §2

For another test, the system named is L1210. The test is described as follows: Cytotoxicity against mouse L1210 cells after 72 hrs by MTT assay. It counts as cell-based. Particulars: L1210, 72 h. The method in brief: (§4)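 Cells exposed to a compound concentration gradient for 72 h, then MTT added and developed 4 h. Absorbance read; IC50 taken as the concentration giving 50% growth inhibition versus untreated control.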
(In general: Formazan colour is commonly taken as a measure of viable cells.)

Test [9] concerns Nucleic Acid. Put plainly: Binding affinity to biotinylated ICB2 site of topoisomerase 2alpha cognate sequence ATCGAT by surface plasmon resonance assay. In kind it is nucleic-acid assay. The method in brief: (§5)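 SPR at 25 °C with biotinylated DNA hairpins immobilized on a chip, in cacodylic acid buffer pH 6.25 with 0.1 M NaCl. Compound injected at a range of concentrations (up to 4 µM) at 25 µL/min with 400 s dissociation; surface regenerated with glycine pH 2.5. Keq derived from steady-state fits.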

In test [10] the test system is Nucleic Acid. The test is described as follows: Binding affinity to biotin labeled ICB2 site of topoisomerase 2alpha non-cognate AAATTT by surface plasmon resonance assay. In kind it is nucleic-acid assay. The method in brief:
as §5

For test [11], the system named is Nucleic Acid. The test is described as follows: Binding affinity to ICB2 site of topoisomerase 2alpha cognate sequence TACGAT by isothermal titration microcalorimetry. In kind it is nucleic-acid assay. The method in brief:
as §2

In test [12] the test system is Nucleic Acid. The test is described as follows: Binding affinity to ICB2 site of topoisomerase 2alpha cognate sequence TACGAT by circular dichroism spectra analysis. It counts as nucleic-acid assay. The method in brief: (§6)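 CD spectra recorded in a 1 mm cuvette with 2.4 nm bandpass, integration time set as a function of PMT high volts. PO45 buffer (10 mM phosphate, 50 mM Na+, 1 mM EDTA, pH 6.2); run in duplicate.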

Test [13] has as its system Nucleic Acid. Put plainly: Binding affinity to ICB2 site of topoisomerase 2alpha cognate sequence ATCGAT at 6 molar equivalent concentration by circular dichroism spectra analysis. In kind it is nucleic-acid assay. The method in brief: as §6
Another test deals with NIH3T3. The test is described as follows: Inhibition of topoisomerase 2alpha expression in mouse NIH/3T3 cells up to 80 uM after 4 to 24 hrs by Western blotting. In kind it is functional, cell-based. The method in brief:
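NIH 3T3 cells held at confluence for 96 h, then treated with compound (40 and 80 µM) for 6 and 24 h. Nuclear extract (50 µg) immunoblotted with polyclonal topoIIα antibody (1:1000), detected by ECL. Lamin A/C used as loading control.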

Test [14] has as its system Nucleic Acid. Put plainly: Binding affinity to ICB2 site of topoisomerase 2alpha cognate sequence ATCGAT assessed as change in melting temperature at 3 uM by thermal denaturation. It counts as nucleic-acid assay. The method in brief:
as §3

A further test deals with B16. The test is described as follows: Cytotoxicity against mouse B16 cells after 72 hrs by MTT assay. It counts as cell-based. Particulars: B16, 72 h. The method in brief:
as §4

Molecules are shown by their SMILES. Calls of active or inactive are those of the source. No cut-off for these calls is given here. A value given as a limit tells only on which side of the number the result lay.

By ΔTm is commonly meant the change in melting temperature against a reference sample. The IC50 is the concentration that inhibits the measured activity by half. A higher IC50 goes with a need for much substance.

Turning to `CN(C)CCCNC(=O)c1cc(NC(=O)c2nc(NC(=O)c3cc(NC=O)cn3C)cn2C)cn1C`, in the test on Nucleic Acid [1], the outcome was Active. In the test on Nucleic Acid [2], the result was inactive.

Turning to `CN(C)CCCNC(=O)c1cc(NC(=O)c2nc(NC(=O)c3cc(NC=O)cn3CCOCCOCCn3cc(NC=O)cc3C(=O)Nc3cn(C)c(C(=O)Nc4cc(C(=O)NCCCN(C)C)n(C)c4)n3)cn2C)cn1C`, the outcome in the test with Nucleic Acid [3] and in the test on NIH3T3 was inactive. Further, the ΔTm with Nucleic Acid [4] stood at 3 °C; with Nucleic Acid [6], 4 °C; with Nucleic Acid [14] it was 6 °C. The outcome with Nucleic Acid [5], with Nucleic Acid [7], with Nucleic Acid [8], with Nucleic Acid [1], in the test on Nucleic Acid [11] and with Nucleic Acid [12] was Active. Besides, the outcome with Nucleic Acid [13] and in the test with Nucleic Acid [2] was Active. The IC50 in the test with L1210 and in the test with B16 was above 100 µM in each case. In the test on Nucleic Acid [9], the Ke worked out at 5 ×10⁵ /M. Besides, the Ke entry with Nucleic Acid [10] was “inactive”.

These data come from ChEMBL document CHEMBL1250458, “Targeting the ICB2 site of the topoisomerase IIalpha promoter with a formamido-pyrrole-imidazole-pyrrole H-pin polyamide” (Bioorg Med Chem, 2010).
